Assays:
Plasmodium falciparum = experiment: Antiplasmodial activity against Plasmodium falciparum Dd2 after 72 hrs by SYBR Green I dye-based assay; format: functional, organism-based; settings: Dd2, 72 h
Outline: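 Ring-stage Dd2 cultures at 1% hematocrit and 1% parasitemia grown 72 h at 37 °C under 5.05% CO₂/4.93% O₂/90.2% N₂ with increasing drug concentrations. Viability read by SYBR Green I DNA quantitation in lysis buffer (0.4 μL dye/mL). IC₅₀ by nonlinear regression. Mean of three independent determinations, each in duplicate, ±SEM.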

HEK293 = experiment: Cytotoxicity against HEK293 cells assessed as reduction in cell viability after 24 hrs by resazurin dye based assay; settings: Homo sapiens, HEK293, 24 h
Outline: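 10,000 HEK293 cells per well allowed to adhere, then medium replaced with medium containing varying compound amounts for 24 h. Resazurin sodium salt (0.125 mg/mL, 10 μL per well) added for 2 h. Viability from fluorescence at 585 nm, excitation 540 nm.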

A2780 = experiment: Antiproliferative activity against human A2780 cells after 2 days by alamar blue assay; format: functional, cell-based; settings: A2780, 48 h

SMILES	IC50 (Plasmodium falciparum) [µM]	IC50 (A2780) [µM]	IC50 (HEK293) [µM]
C[C@@H]1CC[C@H]2[C@@H](C)C(=O)O[C@@H]3O[C@@]4(C)CC[C@@H]1[C@]32OO4 [ARTEMISININ]	0.007	–	–
C=C(C)C(=O)O[C@@H]1C/C(C)=C\[C@@]2(O)C=C(C)[C@H](O2)[C@H]2OC(=O)C(COC(C)=O)=C12	44.3	–	58.8

Further compounds by falling IC50 (Plasmodium falciparum), results first:

IC50 (Plasmodium falciparum) [µM]	IC50 (A2780) [µM]	SMILES	IC50 (HEK293) [µM]
37.1	–	C=C(C)C(=O)O[C@H]1C/C(C)=C\C(=O)/C=C(\C)[C@@H](O)[C@@H]2OC(=O)C(COC(C)=O)=C12	56
12.1	–	C=C(C)C(=O)O[C@H]1C/C(C)=C\C(=O)C[C@@]2(C)O[C@H]2[C@H]2OC(=O)C(COC(C)=O)=C12	23.8
1.49	0.21	C=C(C)C(=O)O[C@H]1C/C(C)=C\C(=O)/C=C(C)/C=C2/OC(=O)C(COC(C)=O)=C21	3.5

— ChEMBL document CHEMBL4118047, “Antiplasmodial Sesquiterpenoid Lactones from Trichospira verticillata: Structure Elucidation by Spectroscopic Methods and Comparison of Experimental and Calculated ECD Data” (J Nat Prod, 2017)
